High-throughput results deposited in PubChem by several laboratories.
Sampled rows, rich in hits. Any-hit rate of the full collection: about 2.6%.
ASAP1 inh: ASAP1 ArfGAP inhibition; 360,000 compounds, 0.19% hits; ASAP1-stimulated ARF1 GTP hydrolysis, GDP FP detection; inhibition, % at 16.5 µM; Q9ULH1; in the data active = inhibition above about 25%;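 note: 0% = vehicle with enzyme and substrate and 100% = no enzyme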
Calb FLC: C. albicans growth modulation with fluconazole. C. albicans CaCi-2 + fluconazole, Alamar Blue growth, 48 h. growth inhibition, % (no concentration beside the values). 300,000 compounds, 0.57% hits;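 active = growth inhibition above about 58% in most replicates, limit read from the data, passing the limit was not always enough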;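 note: all wells also contain fluconazole at 8 µg/ml as a sub-toxic cotreatment; 0% = median of DMSO wells and 100% = median of geldanamycin control wells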
PHOSPHO1 inh: inhibitors of human PHOSPHO1 phosphatase; AID 1565; Q8TCT1; inhibition, % at 13.3 µM; recombinant PHOSPHO1, absorbance phosphatase assay; 290,000 compounds, 1.1% hits; in the data active = inhibition above about 60%
Target sequence (Q8TCT1 whole entry, looked up): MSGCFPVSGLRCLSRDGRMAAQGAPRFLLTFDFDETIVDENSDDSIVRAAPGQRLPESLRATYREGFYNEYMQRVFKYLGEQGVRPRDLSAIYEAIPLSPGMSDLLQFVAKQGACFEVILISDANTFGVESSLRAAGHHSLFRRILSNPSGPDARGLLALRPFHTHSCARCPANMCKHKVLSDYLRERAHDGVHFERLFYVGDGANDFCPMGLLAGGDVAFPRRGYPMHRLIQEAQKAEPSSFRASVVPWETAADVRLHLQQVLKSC
ARFGAP1 inhibitor: rat ARFGAP1 inhibition; inhibition, % at 16.5 µM; Arfgap1-stimulated ARF1 GTP hydrolysis, GDP FP detection; Q62848; 360,000 compounds, 0.26% hits;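 active = inhibition above a per-plate limit, mean inhibition of low control wells plus 3 SD, cut at about 25% in these data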;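 note: 0% = DMSO wells with enzyme and 100% = wells lacking Arfgap1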
Target sequence (Q62848 1-136 limits assumed): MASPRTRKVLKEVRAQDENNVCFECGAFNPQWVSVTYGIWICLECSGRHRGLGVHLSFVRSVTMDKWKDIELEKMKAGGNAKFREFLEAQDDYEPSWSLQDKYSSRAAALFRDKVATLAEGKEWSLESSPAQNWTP
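Repeats: one replicate per compound; assay system: rat Arfgap1 catalytic domain, aa 1-136; times: enzyme reaction 120 min at 25 °C after 20 min preincubation; detection: FP of antibody-bound GDP Alexa 633 tracer, ex 620/em 688 nm; benchmarks: high control wells lacking Arfgap1, low control full reaction with DMSO; reagent: human ARF1(Δ1-17)-GTP substrate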
VIM-2 inhibitor: inhibitors of Pseudomonas aeruginosa VIM-2 metallo-beta-lactamase; inhibition, % at 5.6 µM; purified VIM-2, nitrocefin hydrolysis, epi-absorbance fluorescence; 290,000 compounds, 0.89% hits;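 active = inhibition above the mean of all tested compounds plus 3 SD, cutoff set per screening run, cut at about 7.5% in these data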;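 note: red hydrolysis product quenches plate fluorescence so inhibitors raise well fluorescence; 0% = enzyme with DMSO and 100% = DMSO without enzyme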
IMP-1 inh: inhibitors of Pseudomonas aeruginosa IMP-1 metallo-beta-lactamase; purified IMP-1, nitrocefin hydrolysis, epi-absorbance fluorescence; inhibition, % at 5.6 µM; 290,000 compounds, 0.45% hits;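 active = inhibition above the mean plus 3 SD of all compounds in the same screening run, cut at about 4.5% in these data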;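 note: 0% = IMP-1 with DMSO and 100% = DMSO wells lacking enzyme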
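Test system: recombinant IMP-1 enzyme, purified / Medium: HEPES buffer pH 7.1 with ZnSO4 and Brij 35 / Doses: single dose, 5.6 µM / Times: 25 °C, 15 min preincubation, 25 min reaction / Detection: Epi-absorbance via hydrolysed-nitrocefin quenching of white-plate fluorescence, 480/530 nm, EDTA stop / Evaluation: percent inhibition from optical density relative to buffer-blank wells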
* = called active by the depositor; . = no result shown.

SMILES	ASAP1 inh	Calb FLC	PHOSPHO1 inh	ARFGAP1 inhibitor	VIM-2 inhibitor	IMP-1 inh
Cc1nc(NCCc2ccc(S(N)(=O)=O)cc2)c2c3c(sc2n1)CCC3	-13	29	-29	7	7.9*	-3
C=CCCC1CN(Cc2ccc(OC)cc2)S(=O)(=O)c2c(cccc2Sc2ccc(OC)c(OC)c2)O1 (configuration not stated)	2	.	.	14	.	.
Nc1[nH]c(C(=O)c2ccccc2)c(-c2ccc(Cl)cc2F)c1C(=O)NCCc1c[nH]c2ccccc12	7	.	.	-7	.	.
Cc1c(/C=N\NC(=O)c2cccc(F)c2)cnn1C	0	0	-6	8	-4	-3
COCCn1c(SCC(=O)c2ccc(Cl)cc2)nnc1C(C)C	7	7	75*	-13	1	-2
O=C1NC(c2ccccc2)c2c(-c3ccccc3)n[nH]c21 (configuration not stated)	5	.	.	6	.	.
COc1cccc(NS(=O)(=O)c2ccc3c(c2)C2C=CCC2C(c2ccc(C(=O)O)cc2)N3)c1 (configuration not stated)	5	12	-7	-16	-5	22*
CC1=C(C(=O)Nc2ccccc2)C(c2ccncc2)C(C#N)=C(SCC(=O)Nc2ccccc2)N1 (configuration not stated)	13	4	71*	4	2	-2
CC(=O)N1CCN(c2ccc(N3CCN(C(C)=O)[C@H](C)C3)c(C)c2)[C@@H](C)C1	4	.	.	7	.	.
C=CCOc1cccn2c(N(C)C(=O)c3ccncc3)c(CC)nc12	-15	.	.	-6	.	.
CCn1c(SCC(=O)Nc2nccs2)nnc1-c1ccc(C)cc1	-10	15	7	2	-2	-7
CCc1cccc(Nc2cc(C)n(-c3cccc(CC)c3)c(=O)c2)c1	-7	.	.	-2	.	.
O=[N+]([O-])c1cccc(I)c1	-1	.	.	0	.	.
CCn1c(SCC(=O)O)nnc1-c1cc2c(C)nn(-c3ccccc3)c2s1	14	1	21	16	10*	-3
CCOC(=O)C(CNc1ccc(O)cc1)NC(=O)c1ccccc1 (configuration not stated)	-14	.	.	-6	.	.
O=c1c2ccccc2ncn1-c1cccc(Cl)c1	-12	0	8	-1	5	36*
CC(=O)c1c(C)n(CC(=O)NCc2ccco2)c2ccccc12	-5	-7	69*	-1	0	-2
c1csc(-c2nn3c(-c4ccncc4)nnc3s2)c1	.	.	-36	.	.	.
Nc1nc2c(ncn2[C@@H]2O[C@H](C(=O)NCC(F)(F)F)[C@@H](O)[C@H]2O)c(=O)[nH]1	-13	.	.	1	.	.
COc1ccc(C(Cl)=C(c2ccc(OC)cc2)c2ccc(OC)cc2)cc1	-4	-10	-9	2	0	12*
CCOC(=O)C1CCN(C2=NC(=O)/C(=C/c3ccc(Cl)cc3)S2)CC1	0	8	20	-2	1	4.9*
O=[N+]([O-])c1cc(Cl)c(O)c2ncccc12	-3	107*	12	-2	0	-6
COc1cc2c(cc1NC(=O)c1cccnc1)oc1ccccc12	1	2	5	9	-1	-3
Cc1ccc(-c2nnc(SCc3nc4ccccc4[nH]3)n2Cc2ccco2)cc1	-16	28	94*	-1	-2	1
COC(CNC(=O)c1ccc(Cn2c(=S)[nH]c3cc4c(cc3c2=O)OCO4)cc1)OC	-1	-15	79*	5	-1	-2
SMILES	ASAP1 inh	Calb FLC	PHOSPHO1 inh	ARFGAP1 inhibitor	VIM-2 inhibitor	IMP-1 inh
COc1ccccc1-c1cc(C(=O)NC(C)c2ccccc2)no1 (configuration not stated)	1	-9	11	-9	-1	-4
Cn1nccc1-c1ccc(C(=O)NCc2ccco2)c2occc12	-9	.	.	4	.	.
COc1ccccc1C(=O)Nc1nnc(-c2ccc(F)cc2)o1	2	22	-9	13	-4	-3
Cc1ccc2nc(Nc3ccc(F)cc3)c3nncn3c2c1	-2	0	15	13	1	7.6*
CN(C)c1nc(N(C)C)nc(N(C#N)CN2C(=O)c3ccccc3S2(=O)=O)n1	1	-21	40	-10	5	1
CCc1cc(C(=O)NNC(=S)Nc2cc(C)ccc2C)cs1	6	99*	9	-7	-5	-1
Cc1c(NC(=O)CSc2nnc3c4ccccc4n(CCc4ccccc4)c3n2)c(=O)n(-c2ccccc2)n1C	1	19	64*	16	2	-1
